This passage reports GFP response vs DMSO, GFP response relative to DMSO and GFP response, % of DMSO results from PubChem BioAssay.

Activity calls are given as the source filed them.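 The calls were made as follows, unless noted: active = GFP response above 150% of the DMSO level; inconclusive = fewer than 70 events counted for a yeast strain; inactive = the rest.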

Assay [1] is described as follows: hit retest on RPL19A-GFP reporter strain – cell-based, S. cerevisiae, flow cytometry, cherry picks, mother/daughter gates, confirmation (AID 2270;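 active = GFP response below 50% of the DMSO control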). The following applies: 3 h, at 10 µM, stronger effect = lower value, 100 = same GFP as DMSO wells.
The nature of assay [2]: yeast TOR pathway reporter LAP4-GFP change – cell-based, cherry picks, flow cytometry, mother/daughter gates, confirmation (AID 2271;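 active = GFP response above 150% of the DMSO control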;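 also: ratio of sample to DMSO plate mean so 100% equals DMSO level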). The conditions noted are these: S. cerevisiae LAP4-GFP strain, 3 h, at 10 µM, stronger effect = higher value, 100 means same as DMSO control. The method, boiled down:
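Material – Alexa Fluor 633-labelled Saccharomyces cerevisiae GFP-fusion strain, single-plex · Incubation – compound exposure 3 h at 30 °C, end-over-end rotation · Measured by – GFP by flow cytometry · Measure – median GFP fluorescence as percent of plate-mean DMSO wells · Control set – positive rapamycin (400 ng/mL), negative DMSO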

The nature of assay [3]: TOR pathway reporter MEP2-GFP, retest of hits – S. cerevisiae, flow cytometry GFP, cherry picks, confirmation (AID 2272;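 active = GFP response above 150% of the DMSO control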;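 also: ratio of well signal to plate DMSO mean so 100% equals DMSO level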). The following applies: S. cerevisiae MEP2-GFP strain, 3 h, at 10 µM, stronger effect = higher value.
The nature of assay [4]: yeast AGP1-GFP fluorescence change, single-dose – cell-based, flow cytometry, S. cerevisiae, cherry picks, confirmation (AID 2273).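 Also: median GFP channel fluorescence over the whole cell population gate.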 The conditions noted are these: S. cerevisiae AGP1-GFP strain, 3 h, at 10 µM.
Assay [5] can be described thus: TOR pathway CIT2 reporter hit retest – S. cerevisiae, GFP fusion, cherry picks, mother/daughter gates, confirmation (AID 2274). The following applies: S. cerevisiae CIT2-GFP strain, flow cytometry, 3 h, at 10 µM, stronger effect = higher value.
Setting [6] is: measured here: daughter cell gate.
Where [7] appears, read: measured here: mother cell gate.
The mark [8] stands for this setting: measured here: daughter cell gate response.
[9] abbreviates: measured here: mother cell gate response.

Turning to `COc1ccc(-c2csc(NC(=O)c3ccco3)n2)cc1`, the GFP response vs DMSO in assay [1] is 98.4% (inactive); in assay [1] (setting [6]), 96.7%; in assay [1] (setting [7]), 97.8%; in assay [3], 104% (inactive). Further, the values for the GFP response relative to DMSO in assay [2], in assay [2] (setting [8]) and in assay [2] (setting [9]) were 109% (inactive), 102% and 109%, respectively. The GFP response, % of DMSO is 91.9% (inactive) in assay [4], 99.3% (inactive) in assay [5], 100% in assay [5] (setting [6]) and 96.8% in assay [5] (setting [7]).
Regarding `Cc1ccccc1OCC(=O)NNC(=S)NC(=O)c1ccco1`, the GFP response vs DMSO in assay [1] was 122% (inactive); in assay [1] (setting [6]), 111%; in assay [1] (setting [7]), 118%; in assay [3], 129% (inactive). Moreover, the GFP response relative to DMSO in assay [2] was 147% (inactive); in assay [2] (setting [8]), 135%; in assay [2] (setting [9]), 137%. Moreover, the GFP response, % of DMSO is 110% (inactive) in assay [4], 125% (inactive) in assay [5], 122% in assay [5] (setting [6]) and 112% in assay [5] (setting [7]).
`Cc1nc2ccccc2c(=O)n1/N=C/c1ccc([N+](=O)[O-])o1`: the GFP response vs DMSO in assay [1] was 104% (inactive); in assay [1] (setting [6]), 108%; in assay [1] (setting [7]), 104%; in assay [3], 116% (inactive). Moreover, the GFP response relative to DMSO was 121% (inactive) in assay [2], 120% in assay [2] (setting [8]) and 121% in assay [2] (setting [9]). The GFP response, % of DMSO is 102% (inactive) in assay [4], 121% (inactive) in assay [5], 128% in assay [5] (setting [6]) and 115% in assay [5] (setting [7]).
Take `Cc1ccc(-n2ncc(C#N)c2/N=C/N(C)C)cc1`: the GFP response vs DMSO was 103% (inactive) in assay [1], 101% in assay [1] (setting [6]), 103% in assay [1] (setting [7]) and 107% (inactive) in assay [3]. In addition, the results for the GFP response relative to DMSO in assay [2], in assay [2] (setting [8]) and in assay [2] (setting [9]) were 101% (inactive), 101% and 103%, respectively. The GFP response, % of DMSO is 94.2% (inactive) in assay [4], 94.4% (inactive) in assay [5], 92% in assay [5] (setting [6]) and 79.7% in assay [5] (setting [7]).
On to `CSc1nc2ccc(S(=O)(=O)N3CCCC3)cc2s1`, for which the GFP response vs DMSO is 90.5% (inactive) in assay [1], 85.5% in assay [1] (setting [6]), 93.3% in assay [1] (setting [7]) and 95.7% (inactive) in assay [3]. Also, the GFP response relative to DMSO in assay [2] is 135% (inactive); in assay [2] (setting [8]), 128%; in assay [2] (setting [9]) it was 140%. Besides, the GFP response, % of DMSO in assay [4] was 94.1% (inactive); in assay [5], 78.2% (inactive); in assay [5] (setting [6]), 75.2%; in assay [5] (setting [7]), 80.5%.
Consider `COc1ccc(N2C(=O)C(Cl)=C(Nc3ccccc3OC)C2=O)cc1`, for which the GFP response vs DMSO was 101% (inactive) in assay [1], 98.4% in assay [1] (setting [6]), 102% in assay [1] (setting [7]) and 105% (inactive) in assay [3]. Besides, the GFP response relative to DMSO in assay [2] was 98.2% (inactive); in assay [2] (setting [8]), 94.2%; in assay [2] (setting [9]), 98.4%. Also, the GFP response, % of DMSO in assay [4] was 98% (inactive); in assay [5], 97.3% (inactive); in assay [5] (setting [6]) it was 97.4%; in assay [5] (setting [7]), 98.1%.
As for `O=C(OCn1ncc(Br)c(Br)c1=O)c1ccccc1Cl`, the GFP response vs DMSO in assay [1] is 94.1% (inactive); in assay [1] (setting [6]), 96.2%; in assay [1] (setting [7]), 90.1%; in assay [3], 112% (inactive). The GFP response relative to DMSO in assay [2] was 172% (active); in assay [2] (setting [8]), 150%; in assay [2] (setting [9]) it was 167%. Further, the GFP response, % of DMSO in assay [4] is 105% (inactive); in assay [5], 95% (inactive); in assay [5] (setting [6]) it was 104%; in assay [5] (setting [7]) it was 86.3%.
In the case of `CCOC(=O)CSC1=NC(=O)/C(=C\c2ccc(Cl)cc2)S1`, the GFP response vs DMSO in assay [1] was 96.5% (inactive); in assay [1] (setting [6]), 87.9%; in assay [1] (setting [7]), 94.6%; in assay [3], 103% (inactive). Moreover, the figures for the GFP response relative to DMSO in assay [2], in assay [2] (setting [8]) and in assay [2] (setting [9]) were 197% (active), 150% and 186%, respectively. For the same molecule, the GFP response, % of DMSO in assay [4] was 116% (inactive); in assay [5], 88.9% (inactive); in assay [5] (setting [6]), 81.6%; in assay [5] (setting [7]) it was 88.2%.
Turning to `CC(=O)Oc1ccc(N2C(=O)C3C4C=CC(O4)C3C2=O)cc1` (configuration not stated), the GFP response vs DMSO was 98.2% (inactive) in assay [1], 99.1% in assay [1] (setting [6]), 98.9% in assay [1] (setting [7]) and 107% (inactive) in assay [3]. Also, the GFP response relative to DMSO in assay [2] was 102% (inactive); in assay [2] (setting [8]), 101%; in assay [2] (setting [9]), 101%. Also, the GFP response, % of DMSO was 96.8% (inactive) in assay [4], 99.7% (inactive) in assay [5], 99.1% in assay [5] (setting [6]) and 99.7% in assay [5] (setting [7]).
With `COc1cccc2c1Oc1ncccc1N(C(=O)CCC(=O)NCc1ccccc1)C2`, the GFP response vs DMSO in assay [1] was 99.2% (inactive); in assay [1] (setting [6]), 98.1%; in assay [1] (setting [7]), 101%; in assay [3] it was 103% (inactive). Further, the GFP response relative to DMSO in assay [2] was 97% (inactive); in assay [2] (setting [8]), 95.9%; in assay [2] (setting [9]), 97.3%. Besides, the GFP response, % of DMSO is 102% (inactive) in assay [4], 98.8% (inactive) in assay [5], 99.2% in assay [5] (setting [6]) and 98.1% in assay [5] (setting [7]).
With `Cc1nc(Sc2ccc(Br)cc2)c(C#N)c(C)c1[N+](=O)[O-]`, the GFP response vs DMSO in assay [1] is 106% (inactive); in assay [1] (setting [6]), 105%; in assay [1] (setting [7]) it was 104%; in assay [3], 101% (inactive). In addition, the GFP response relative to DMSO in assay [2] was 98.2% (inactive); in assay [2] (setting [8]) it was 97.5%; in assay [2] (setting [9]), 98.4%. In addition, the GFP response, % of DMSO in assay [4] is 96.1% (inactive); in assay [5], 98.8% (inactive); in assay [5] (setting [6]), 97.4%; in assay [5] (setting [7]) it was 76%.
Take `Cc1cccc(C(=O)Nc2ccc(O)cc2)c1`: the GFP response vs DMSO is 97.6% (inactive) in assay [1], 97% in assay [1] (setting [6]), 97.3% in assay [1] (setting [7]) and 108% (inactive) in assay [3]. For the same molecule, the values for the GFP response relative to DMSO in assay [2], in assay [2] (setting [8]) and in assay [2] (setting [9]) were 100% (inactive), 99% and 101%, respectively. In addition, the GFP response, % of DMSO in assay [4] is 104% (inactive); in assay [5], 103% (inactive); in assay [5] (setting [6]), 101%; in assay [5] (setting [7]), 104%.
Regarding `Cc1ccc(C(C[N+](=O)[O-])n2nc(C)cc2C)cc1` (configuration not stated), the GFP response vs DMSO is 97% (inactive) in assay [1], 101% in assay [1] (setting [6]), 93.6% in assay [1] (setting [7]) and 103% (inactive) in assay [3]. The GFP response relative to DMSO in assay [2] was 120% (inactive); in assay [2] (setting [8]), 120%; in assay [2] (setting [9]), 125%. For the same molecule, the GFP response, % of DMSO in assay [4] is 102% (inactive); in assay [5], 90.9% (inactive); in assay [5] (setting [6]), 95.2%; in assay [5] (setting [7]) it was 87.8%.
Take `O=C1ON=C(c2ccccc2)/C1=C/c1ccco1`: the GFP response vs DMSO in assay [1] is 95.8% (inactive); in assay [1] (setting [6]), 86.4%; in assay [1] (setting [7]), 85.2%; in assay [3], 141% (inactive). The GFP response relative to DMSO in assay [2] was 169% (active); in assay [2] (setting [8]), 137%; in assay [2] (setting [9]), 161%. The GFP response, % of DMSO was 89.2% (inactive) in assay [4], 83.5% (inactive) in assay [5], 92.7% in assay [5] (setting [6]) and 70% in assay [5] (setting [7]).
For `Oc1ccc(/C=N/Nc2nc(-c3cccnc3)nc3ccccc23)c(O)c1`, the GFP response vs DMSO was 93.5% (inactive) in assay [1], 95.3% in assay [1] (setting [6]), 94.6% in assay [1] (setting [7]) and 101% (inactive) in assay [3]. For the same molecule, the GFP response relative to DMSO in assay [2] was 83.8% (inactive); in assay [2] (setting [8]), 84.2%; in assay [2] (setting [9]), 82.7%. In addition, the GFP response, % of DMSO in assay [4] is 101% (inactive); in assay [5], 106% (inactive); in assay [5] (setting [6]), 108%; in assay [5] (setting [7]), 105%.
Turning to `Cc1ccccc1Oc1ncnc2oc(-c3ccccc3)cc12`, the GFP response vs DMSO was 100% (inactive) in assay [1], 98.9% in assay [1] (setting [6]), 101% in assay [1] (setting [7]) and 102% (inactive) in assay [3]. Also, the GFP response relative to DMSO in assay [2] was 96.7% (inactive); in assay [2] (setting [8]), 96%; in assay [2] (setting [9]) it was 97.2%. Further, the GFP response, % of DMSO was 97.2% (inactive) in assay [4], 99.7% (inactive) in assay [5], 99.1% in assay [5] (setting [6]) and 96.1% in assay [5] (setting [7]).
On to `Cc1ccc(C)c(Cn2ncc3ccccc32)c1`, for which the GFP response vs DMSO in assay [1] is 95.8% (inactive); in assay [1] (setting [6]), 98.1%; in assay [1] (setting [7]), 95.4%; in assay [3], 106% (inactive). In addition, the GFP response relative to DMSO in assay [2] is 100% (inactive); in assay [2] (setting [8]), 97.5%; in assay [2] (setting [9]), 104%. Besides, the GFP response, % of DMSO in assay [4] was 90.7% (inactive); in assay [5], 94.4% (inactive); in assay [5] (setting [6]), 95.8%; in assay [5] (setting [7]), 92.6%.
